Data reported in ChEMBL document CHEMBL1212734, “In vitro pharmacodynamics of levofloxacin and other aerosolized antibiotics under multiple conditions relevant to chronic pulmonary infection in cystic fibrosis” (2010).
In brackets after ≈: the same amount, converted by molar mass.

Experiments:
Format in all cases: functional
[1] = tested on: Pseudomonas aeruginosa; assay: Antibacterial activity against Pseudomonas aeruginosa PA5026 assessed as time required for reduction of bacterial load to 3 log CFU/ml at 0.6 mg/ml up to 48 hrs by time-kill assay
How it was run: (§1)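 Overnight cultures were diluted and grown at 37°C to OD600 ≈0.3, then set at 5 × 10^5–1 × 10^6 CFU/ml in 10 ml CAMHB. Drug was added at 0.2, 0.6 or 2.0 mg/ml, and cultures were shaken at 37°C. Samples taken at 0, 0.5, 1, 2, 4, 8 and 24 h were washed twice in CAMHB, diluted in saline and plated on Mueller-Hinton agar. Plates were incubated up to 48 h before colony counting.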

[2] = tested on: Pseudomonas aeruginosa; assay: Antibacterial activity against Pseudomonas aeruginosa PA899 assessed as time required for reduction of bacterial load to 3 log CFU/ml at 2 mg/ml up to 48 hrs by time-kill assay; how it was run: as §1
[3] = tested on: Pseudomonas aeruginosa; assay: Antibacterial activity against Pseudomonas aeruginosa PA5043 assessed as inhibition of biofilm formation by microtiter plate reader assay
How it was run: (§2)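 Biofilms of cystic fibrosis P. aeruginosa isolates were grown and tested by a previously described method. The endpoint was the biofilm inhibitory concentration, the drug level that prevents biofilm cell growth, compared against planktonic broth-microdilution MICs.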

[4] = tested on: Pseudomonas aeruginosa; assay: Antibacterial activity against Pseudomonas aeruginosa PA876 assessed as time required for reduction of bacterial load to 3 log CFU/ml at 0.6 mg/ml up to 48 hrs by time-kill assay; how it was run: as §1
[5] = tested on: Pseudomonas aeruginosa; assay: Antibacterial activity against Pseudomonas aeruginosa PA861 assessed as time required for reduction of bacterial load to 3 log CFU/ml at 2 mg/ml up to 48 hrs by time-kill assay; how it was run: as §1
[6] = tested on: Stenotrophomonas maltophilia; assay: Antibacterial activity against Stenotrophomonas maltophilia by broth dilution method
[7] = tested on: Pseudomonas aeruginosa; assay: Antibacterial activity against Pseudomonas aeruginosa PA5020 by broth dilution method
[8] = tested on: Pseudomonas aeruginosa; assay: Antibacterial activity against Pseudomonas aeruginosa PA880 assessed as time required for reduction of bacterial load to 3 log CFU/ml at 0.6 mg/ml up to 48 hrs by time-kill assay; how it was run: as §1
[9] = tested on: Pseudomonas aeruginosa; assay: Antibacterial activity against Pseudomonas aeruginosa PA5026 by broth dilution method
How it was run: (§3)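 Broth microdilution MIC per CLSI reference method; twofold serial dilutions in cation-adjusted Mueller-Hinton broth. […] Endpoint read by OD600 and confirmed visually.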

[10] = tested on: Pseudomonas aeruginosa; assay: Antibacterial activity against Pseudomonas aeruginosa PA1042 assessed as time required for reduction of bacterial load to 3 log CFU/ml at 2 mg/ml up to 48 hrs by time-kill assay; how it was run: as §1
[11] = tested on: Pseudomonas aeruginosa; assay: Antibacterial activity against Pseudomonas aeruginosa PA881 by broth dilution method; how it was run: as §3
[12] = tested on: Pseudomonas aeruginosa; assay: Antibacterial activity against Pseudomonas aeruginosa ATCC 27853 assessed as time required for reduction of bacterial load to 3 log CFU/ml at 0.2 mg/ml up to 48 hrs by time-kill assay
[13] = tested on: Pseudomonas aeruginosa; assay: Antibacterial activity against Pseudomonas aeruginosa PA5063 assessed as inhibition of biofilm formation by microtiter plate reader assay; how it was run: as §2
[14] = tested on: Pseudomonas aeruginosa; assay: Antibacterial activity against Pseudomonas aeruginosa PA899 assessed as time required for reduction of bacterial load to 3 log CFU/ml at 0.2 mg/ml up to 48 hrs by time-kill assay; how it was run: as §1
[15] = tested on: Pseudomonas aeruginosa; assay: Antibacterial activity against Pseudomonas aeruginosa PA880 assessed as time required for reduction of bacterial load to 3 log CFU/ml at 0.2 mg/ml up to 48 hrs by time-kill assay; how it was run: as §1
[16] = tested on: Pseudomonas aeruginosa; assay: Antibacterial activity against Pseudomonas aeruginosa PA1036 assessed as time required for reduction of bacterial load to 3 log CFU/ml at 0.2 mg/ml up to 48 hrs by time-kill assay; how it was run: as §1
[17] = tested on: Pseudomonas aeruginosa; assay: Antibacterial activity against Pseudomonas aeruginosa PA1036 assessed as time required for reduction of bacterial load to 3 log CFU/ml at 0.6 mg/ml up to 48 hrs by time-kill assay; how it was run: as §1
[18] = tested on: Pseudomonas aeruginosa; assay: Antibacterial activity against Pseudomonas aeruginosa PA1054 assessed as time required for reduction of bacterial load to 3 log CFU/ml at 0.6 mg/ml up to 48 hrs by time-kill assay; how it was run: as §1
[19] = tested on: Pseudomonas aeruginosa; assay: Antibacterial activity against Pseudomonas aeruginosa PA5043 assessed as time required for reduction of bacterial load to 3 log CFU/ml at 0.6 mg/ml up to 48 hrs by time-kill assay; how it was run: as §1
[20] = tested on: Pseudomonas aeruginosa; assay: Antibacterial activity against Pseudomonas aeruginosa PA1054 assessed as time required for reduction of bacterial load to 3 log CFU/ml at 2 mg/ml up to 48 hrs by time-kill assay; how it was run: as §1
[21] = tested on: Pseudomonas aeruginosa; assay: Antibacterial activity against Pseudomonas aeruginosa PA861 assessed as time required for reduction of bacterial load to 3 log CFU/ml at 0.6 mg/ml up to 48 hrs by time-kill assay; how it was run: as §1
[22] = tested on: Pseudomonas aeruginosa; assay: Antibacterial activity against Pseudomonas aeruginosa ATCC 27853 assessed as time required for reduction of bacterial load to 3 log CFU/ml at 0.6 mg/ml up to 48 hrs by time-kill assay
[23] = tested on: Pseudomonas aeruginosa; assay: Antibacterial activity against Pseudomonas aeruginosa PA1022 assessed as time required for reduction of bacterial load to 3 log CFU/ml at 0.2 mg/ml up to 48 hrs by time-kill assay; how it was run: as §1
[24] = tested on: Pseudomonas aeruginosa; assay: Antibacterial activity against Pseudomonas aeruginosa PA5020 assessed as time required for reduction of bacterial load to 3 log CFU/ml at 0.6 mg/ml up to 48 hrs by time-kill assay; how it was run: as §1
[25] = tested on: Pseudomonas aeruginosa; assay: Antibacterial activity against Pseudomonas aeruginosa by broth dilution method; how it was run: as §3
[26] = tested on: Pseudomonas aeruginosa; assay: Antibacterial activity against Pseudomonas aeruginosa ATCC 27853 assessed as time required for reduction of bacterial load to 3 log CFU/ml at 2 mg/ml up to 48 hrs by time-kill assay
[27] = tested on: Pseudomonas aeruginosa; assay: Antibacterial activity against Pseudomonas aeruginosa PA5026 assessed as time required for reduction of bacterial load to 3 log CFU/ml at 2 mg/ml up to 48 hrs by time-kill assay; how it was run: as §1
[28] = tested on: Pseudomonas aeruginosa; assay: Antibacterial activity against Pseudomonas aeruginosa PA5026 assessed as time required for reduction of bacterial load to 3 log CFU/ml at 0.2 mg/ml up to 48 hrs by time-kill assay; how it was run: as §1
[29] = tested on: Pseudomonas aeruginosa; assay: Antibacterial activity against Pseudomonas aeruginosa PA899 assessed as time required for reduction of bacterial load to 3 log CFU/ml at 0.6 mg/ml up to 48 hrs by time-kill assay; how it was run: as §1
[30] = tested on: Achromobacter xylosoxidans; assay: Antibacterial activity against Alcaligenes xylosoxidans by broth dilution method
[31] = tested on: Pseudomonas aeruginosa; assay: Antibacterial activity against Pseudomonas aeruginosa PA1054 by broth dilution method; how it was run: as §3
[32] = tested on: Pseudomonas aeruginosa; assay: Antibacterial activity against Pseudomonas aeruginosa PA1042 assessed as inhibition of biofilm formation by microtiter plate reader assay; how it was run: as §2
[33] = tested on: Pseudomonas aeruginosa; assay: Antibacterial activity against Pseudomonas aeruginosa PA876 assessed as time required for reduction of bacterial load to 3 log CFU/ml at 0.2 mg/ml up to 48 hrs by time-kill assay; how it was run: as §1
[34] = tested on: Pseudomonas aeruginosa; assay: Antibacterial activity against Pseudomonas aeruginosa PA899 by broth dilution method; how it was run: as §3

SMILES	Time [1]	Time [2]	BBC [3]	Time [4]	Time [5]	MIC50 [6]	MIC90 [6]	MIC [7]	Time [8]	MIC [9]	Time [10]	MIC50 [11]	Time [12]	BBC [13]	Time [14]	Time [15]	Time [16]	Time [17]	Time [18]	Time [19]	further results
C[C@H]1COc2c(N3CCN(C)CC3)c(F)cc3c(=O)c(C(=O)O)cn1c23.C[C@H]1COc2c(N3CCN(C)CC3)c(F)cc3c(=O)c(C(=O)O)cn1c23.O [LEVOFLOXACIN]	<=0.5 hr	<=0.5 hr	1 µg/mL	<=0.5 hr	<=0.5 hr	2 µg/mL	8 µg/mL	16 µg/mL	<=0.5 hr	8 µg/mL	<=0.5 hr	4 µg/mL	<=0.5 hr	1 µg/mL	<=0.5 hr	<=0.5 hr	<=0.5 hr	<=0.5 hr	<=0.5 hr	<=0.5 hr	Time [20]: <=0.5 hr; Time [21]: <=0.5 hr; Time [22]: <=0.5 hr; Time [23]: <=0.5 hr; Time [24]: 4 h; MIC50 [25]: 2 µg/mL; MIC90 [25]: 8 µg/mL; Time [26]: <=0.5 hr; Time [27]: <=0.5 hr; Time [28]: <=0.5 hr; Time [29]: <=0.5 hr; MIC50 [30]: 4 µg/mL; MIC90 [30]: 16 µg/mL; MIC [31]: 0.5 µg/mL; BBC [32]: 1 µg/mL; Time [33]: <=0.5 hr; MIC [34]: 0.5 µg/mL
C[C@H]1[C@H](NC(=O)/C(=N\OC(C)(C)C(=O)O)c2csc(N)n2)C(=O)N1S(=O)(=O)O [AZTREONAM]	>24 h	24 h	>64 µg/mL	>24 h	24 h	> 128 µg/mL	> 128 µg/mL	64 µg/mL (≈ 147 µM)	4 h	> 128 µg/mL	2 h	2 µg/mL (≈ 4.59 µM)	24 h	>256 µg/mL	>24 h	4 h	>24 h	24 h	24 h	2 h	Time [20]: 24 h; Time [21]: >24 h; Time [22]: 24 h; Time [23]: >24 h; Time [24]: >24 h; MIC50 [25]: 4 µg/mL (≈ 9.19 µM); MIC90 [25]: 128 µg/mL (≈ 294 µM); Time [26]: 24 h; Time [27]: >24 h; Time [28]: >24 h; Time [29]: 24 h; MIC50 [30]: 64 µg/mL (≈ 147 µM); MIC90 [30]: > 128 µg/mL; MIC [31]: 8 µg/mL (≈ 18.4 µM); BBC [32]: >8 µg/mL; Time [33]: >24 h; MIC [34]: 8 µg/mL (≈ 18.4 µM)
NC[C@H]1O[C@H](O[C@H]2[C@H](O)[C@@H](O[C@H]3O[C@H](CO)[C@@H](O)[C@H](N)[C@H]3O)[C@H](N)C[C@@H]2N)[C@H](N)C[C@@H]1O [TOBRAMYCIN]	1 h	<=0.5 hr	8 µg/mL	4 h	4 h	> 32 µg/mL	> 32 µg/mL	8 µg/mL (≈ 17.1 µM)	<=0.5 hr	32 µg/mL (≈ 68.4 µM)	<=0.5 hr	2 µg/mL (≈ 4.28 µM)	<=0.5 hr	2 µg/mL	<=0.5 hr	<=0.5 hr	<=0.5 hr	<=0.5 hr	<=0.5 hr	1 h	Time [20]: <=0.5 hr; Time [21]: 8 h; Time [22]: <=0.5 hr; Time [23]: 4 h; Time [24]: 2 h; MIC50 [25]: 2 µg/mL (≈ 4.28 µM); MIC90 [25]: > 32 µg/mL; Time [26]: <=0.5 hr; Time [27]: <=0.5 hr; Time [28]: 2 h; Time [29]: <=0.5 hr; MIC50 [30]: > 32 µg/mL; MIC90 [30]: > 32 µg/mL; MIC [31]: 0.25 µg/mL (≈ 0.535 µM); BBC [32]: 1 µg/mL; Time [33]: 4 h; MIC [34]: 0.25 µg/mL (≈ 0.535 µM)
